Test results from ChEMBL document CHEMBL1123111, “Potential inhibitors of S-adenosylmethionine-dependent methyltransferases. 8. Molecular dissections of carbocyclic 3-deazaadenosine as inhibitors of S-adenosylhomocysteine hydrolase” (1985).

Legend:
[1] = system: L929; assay: Compound was evaluated for cellular toxicity by [3H]thymidine incorporation into DNA of uninfected L-929 cells after 36h exposure; type: functional, Mus musculus; design: concentration or dose not given beside the values
In short: (§1)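 Uninfected mouse L-929 monolayers (2.5 × 10^6 cells/60-mm dish) exposed to 10 µM compound or no drug in serum-free KU-1 medium for 36 or 72 h. Then pulsed with [3H]thymidine. Cells trypsinized, precipitated in 10% TCA at 4 °C, and precipitates collected on glass-fibre filters. Filters solubilized and counted by liquid scintillation. Incorporation expressed as percent of untreated controls.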

[2] = target: Adenosylhomocysteinase (Bos taurus) (UniProt Q3MHL4); assay: Evaluated for the inhibition of bovine liver S-adenosyl-homocysteine hydrolase at concentration 2.0 mM
Chain of Adenosylhomocysteinase (Bos taurus) (Q3MHL4 whole entry, looked up): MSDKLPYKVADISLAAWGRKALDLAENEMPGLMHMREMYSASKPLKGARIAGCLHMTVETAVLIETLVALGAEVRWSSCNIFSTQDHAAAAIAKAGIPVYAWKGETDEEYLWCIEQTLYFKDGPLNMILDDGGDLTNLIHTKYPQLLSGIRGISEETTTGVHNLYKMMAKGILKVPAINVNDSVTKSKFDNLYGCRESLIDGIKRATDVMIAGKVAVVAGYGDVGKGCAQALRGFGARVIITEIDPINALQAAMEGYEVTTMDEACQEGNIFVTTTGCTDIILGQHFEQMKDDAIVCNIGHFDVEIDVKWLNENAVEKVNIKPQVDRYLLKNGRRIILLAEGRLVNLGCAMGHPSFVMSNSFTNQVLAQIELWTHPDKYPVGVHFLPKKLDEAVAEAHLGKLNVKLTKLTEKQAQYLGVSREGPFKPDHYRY

[3] = system: L929; assay: Ability to inhibit Vaccinia virus plaque formation after 72 hr in monolayer cultures of mouse L-929 cells; type: functional; design: concentration or dose not given beside the values
[4] = system: L929; assay: Compound was evaluated for cellular toxicity by [3H]thymidine incorporation into DNA of uninfected L-929 cells after 72 hr exposure; type: functional, Mus musculus; design: concentration or dose not given beside the values; in short: as §1

SMILES	Control [1]	inhibition [2]	Inhibition [3]	Control [4]
Nc1nccc2c1ncn2C(CO)CCCO (centres undefined)	91%	50%	27%	140%
Nc1nccc2c1ncn2CC(O)CO (centres undefined)	88%	95%	53%	138%
Nc1nccc2c1ncn2CCO	95%	27%	33%	113%
Nc1nccc2c1ncn2CCCCO	102%	12%	51%	110%
Nc1nccc2c1ncn2[C@@H]1C[C@H](CO)[C@@H](O)[C@H]1O [3-DEAZAARISTEROMYCIN A]	86%	–	95%	246%
